# High-throughput results (PubChem BioAssay)
# Shown are actives, neighbours in structure and some others; about 3.8% of the full set was active somewhere.
# MPTP block = blocks calcium-induced mitochondrial swelling | 360,000 compounds, 1.4% hits | isolated mouse mitochondria, Ca2+ swelling absorbance, 30 min | inhibition, % at 10 µM | AID 602449;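 active = inhibition of 50% or more, scaled per plate between neutral and stimulator controls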;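 note: 0% = DMSO wells given calcium and 100% = 1 mM EGTA wells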
# T cell HTS = T cell immune modulation candidate; 2C CD8+ T cell-vesicle binding, flow cytometry; stronger effect = lower value; response (vesicle binding), % at 7 µM; 330,000 compounds, 0.068% hits;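 active = response, share of CD8 T cells binding vesicles, and their 90th percentile fluorescence all below set limits, cut at about 80% in these data, passing the limit was not always enough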;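 note: values below 100% mean blocked vesicle binding to the CD8+ T cells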
#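 Assay system – 2C mouse CD8+ T cells · Also added – QL9-loaded Drosophila micro-vesicles · Timing – Cell–vesicle co-incubation 1.5 h at 37 °C, staining 20 min on ice · Signal – flow cytometry of vesicle-bound cells · Measure – percent CD8+ FL2 mean versus row control · Controls – Peptide-free naked vesicles (low) and QL9 vesicles with 0.7% DMSO vehicle (high)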
# Beta2AR agonist = human beta-2 adrenergic receptor agonism by FAP; response, % (concentration not given with the values); 340,000 compounds, 0.43% hits; Am2.2-beta2AR cells, FAP receptor internalization, flow cytometry; AID 504454; P07550;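 active = response above a set limit, near 3 SD of response in nonfluorescent compounds, cut at about 42% in these data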
# Target sequence (P07550 whole entry, looked up): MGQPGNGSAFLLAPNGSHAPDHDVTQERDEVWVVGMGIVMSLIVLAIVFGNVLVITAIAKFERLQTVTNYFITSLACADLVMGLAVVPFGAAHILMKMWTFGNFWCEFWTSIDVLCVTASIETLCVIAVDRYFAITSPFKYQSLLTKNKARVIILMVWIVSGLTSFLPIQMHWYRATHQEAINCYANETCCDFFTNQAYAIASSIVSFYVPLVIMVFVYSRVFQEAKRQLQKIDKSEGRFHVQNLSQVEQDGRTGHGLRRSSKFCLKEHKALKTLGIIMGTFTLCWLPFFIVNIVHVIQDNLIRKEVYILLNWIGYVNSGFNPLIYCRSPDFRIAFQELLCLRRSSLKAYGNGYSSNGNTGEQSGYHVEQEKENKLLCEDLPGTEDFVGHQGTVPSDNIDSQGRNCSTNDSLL
# Granule exo inh = lytic granule exocytosis inhibition. TALL-104 LAMP-1 surface exposure, flow cytometry; cells stimulated with thapsigargin and PMA. inhibition, % at 10 µM. 360,000 compounds, 0.66% hits;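 active = inhibition above about 55%, limit read from the data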
# rCAG RNA binder = molecules binding r(CAG) RNA repeats. AID 651821. r(CAG) RNA repeat, TO-PRO-1 dye displacement fluorescence. inhibition, % at 3 µM. 370,000 compounds, 1.3% hits;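 active = inhibition above the plate cutoff, the mean of all test compounds on that plate plus 3 SD, cut at about 35% in these data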;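 note: 0% = DMSO alone and 100% = 100 µM mitoxantrone as full dye displacement; higher means more dye released from RNA so lower well fluorescence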
# V-ATPase pHluor = yeast V-ATPase proton transport regulation by pHLuorin; S. cerevisiae, pHLuorin cytosolic pH fluorescence; response, % at 10 µM; 350,000 compounds, 0.37% hits; AID 504577; in the data active = response mostly above about 7.3%, no sharp cut-off; inactive = mostly below about 5.4%; note: actives read high
# Granule exo CP1 = lytic granule exocytosis inhibition. shares compounds with Granule exo inh. TALL-104 cells, LAMP-1 externalization, flow cytometry; stimulated with PMA plus thapsigargin. inhibition, % at 10 µM. 1,500 compounds, 11% hits. AID 651954; in the data active = inhibition above about 60%;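 note: 0% = stimulated vehicle wells and 100% = unstimulated wells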
# rCAG binder conf = r(CAG) RNA repeat binding, confirmation | AID 652065 | inhibition, % at 3 µM | TO-PRO-1 dye displacement fluorescence | 4,300 compounds, 70% hits | shares compounds with rCAG RNA binder;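 active = inhibition above a per-plate cutoff, the mean inhibition of sample wells plus 3 SD, cut at about 35% in these data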;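 note: loss of TO-PRO-1 fluorescence as compound displaces dye from 1x1 AA loop RNA; 0% = DMSO only wells and 100% = 100 µM mitoxantrone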
# DNA CAG counter = DNA CAG dye complex inhibition counter-screen; AID 652068; d(CAG) DNA oligo TO-PRO-1 dye displacement, fluorescence; shares compounds with rCAG RNA binder; 4,300 compounds, 94% hits; inhibition, % at 3 µM;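 active = inhibition above its plate's cutoff, the mean test-well inhibition plus 3 SD, cut at about 4.8% in these data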;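 note: 0% = DNA dye mix with DMSO and 100% = 100 µM mitoxantrone; hits displace the dye from DNA and so lower well fluorescence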
# DNA CAG DR = counter-screen for rCAG binders: inhibitors of DNA CAG TO-PRO-1 complex. DNA CAG/GTC duplex TO-PRO-1 dye displacement fluorescence. AID 686960. 250 compounds, 20% hits. shares compounds with rCAG RNA binder. IC50, µM; in the data active = IC50 below about 10 µM
# Numbers without * were called inactive; i = inactive; / = not tested or not shown.
SMILES,MPTP block,T cell HTS,Beta2AR agonist,Granule exo inh,rCAG RNA binder,V-ATPase pHluor,Granule exo CP1,rCAG binder conf,DNA CAG counter,others
COCCNc1nc(NCc2ccc(NC(C)=O)cc2)c2sc(-c3ccccc3)cc2n1,2,/,/,44,4,/,/,/,/,
CCOc1cc(/C=C2/SC(=S)N(CC(=O)O)C2=O)ccc1OC(=O)c1cccs1,4,437,-1,-8,58*,-4,/,71*,30*,DNA CAG DR=i
O=C(O)c1ccc(Cl)c(S(=O)(=O)N(Cc2ccccc2)c2ccccc2)c1,1,254,6,63*,38*,0,-13,39*,9.6*,
CC1(C)CC(=O)C(=Cc2cn(-c3ccccc3)nc2-c2ccc(Cl)cc2)C(=O)C1,-8,339,19,21,2,3,/,/,/,
CCOc1ccc(OCC)c(NC(=O)CN(c2ccc(OC)cc2)S(=O)(=O)c2c(C)noc2C)c1,-1,406,10,57*,2,0,-5,/,/,
C[C@H](c1ccccc1)N1C[C@H](COCc2ccccc2)Oc2cc(N3CC[C@@H](N(C)C)C3)ccc2S1(=O)=O,6,/,/,62*,4,/,22,/,/,
COc1cc(-c2cc(C(=O)Nc3ccc(S(=O)(=O)Nc4ncccn4)cc3)c3ccccc3n2)cc(OC)c1OC,1,56,1,-3,5,-3,/,/,/,
Cc1c(CCC(=O)N[C@@H](C)C(=O)O)c(=O)oc2cc3occ(-c4ccccc4)c3cc12,1,224,-2,-6,36*,1,/,45*,9.8*,
CCCCN(C)C(=O)CSc1nnc(-c2cc(OC)c(OC)c(OC)c2)o1,/,/,/,/,3,/,/,/,/,
Cc1c(C)c2ccc(OCC(=O)N[C@@H](Cc3c[nH]c4ccccc34)C(=O)O)cc2oc1=O,0,256,-1,-2,18,0,/,/,/,
Cc1cccc(NC(=O)CSc2nc(-c3ccccc3)c(C#N)c(=O)[nH]2)c1C,0,363,6,-1,33,0,/,/,/,
COc1cc([C@@H]2CC=C(C(=O)O)[C@H](c3ccc(C)cc3)N2S(=O)(=O)c2ccc(C)cc2)cc(OC)c1OC,0,238,-2,-1,35*,0,/,42*,8.6*,
CC1(C)Nc2ccc(O)cc2-c2c1ssc2=S,2,560,2,-1,10,1,/,/,/,
C#CCOCCOCCOCCNc1nc(N2CCN(C(=O)[C@H](Cc3cc4ccccc4[nH]3)n3cc([C@@H](N)C(C)CC)nn3)CC2)nc(N2CCN(C(=O)[C@H](Cc3cc4ccccc4[nH]3)n3cc([C@@H](N)Cc4ccc(O)cc4)nn3)CC2)n1 (stereo partly drawn),/,638,/,/,/,/,/,/,/,
COc1cccc(-c2nc(NCc3ccccc3)c3ccccc3n2)c1O,4,376,5,64*,38*,0,14,31,15*,
CN(C)CCC(=O)C(Cc1ccccc1)c1ccccc1 (stereo not drawn),1,535,10,97*,35*,6,18,-1,-1,
COC(=O)[C@]12C[C@H](CC(=O)N3CCOCC3)C(=O)N(Cc3ccc(Cl)cc3Cl)C1=C[C@H](C(C)(C)C)O[C@@H]2C,/,/,/,/,3,/,/,/,/,
COc1cc([N+](=O)[O-])ccc1NC(=S)NNC(=O)CCC(=O)Nc1ccccc1Cl,1,252,2,4,64*,2,/,49*,14*,
Cc1ccccc1NC(=O)c1nc(S(C)(=O)=O)ncc1Cl,1,267,6,79*,1,0,28,/,/,
COC(=O)[C@]12C[C@H](CC(=O)NCc3cccs3)C(=O)N(Cc3cccc4ccccc34)C1=C[C@H](C(C)C)O[C@@H]2C1CC1,/,/,/,/,5,/,/,/,/,
Cc1ccc(C(=O)O)cc1NC(=S)NC(=O)c1ccc(-c2ccccc2)cc1,0,319,-1,-2,55*,7,/,67*,20*,
Cc1cc2nc(-c3ccco3)c(Cc3ccccc3C(F)(F)F)n2c(C)c1Br,-2,/,/,85*,47*,/,-12,37*,14*,
O=C(NCCN1CCC(Cc2ccccc2)CC1)C1CCCN(S(=O)(=O)c2ccccc2[N+](=O)[O-])C1 (stereo not drawn),/,/,/,/,0,/,/,/,/,
